Measurements reported in ChEMBL document CHEMBL3232816, “Substituted E-3-(3-indolylmethylene)1,3-dihydroindol-2-ones with antiproliferative activity. Study of the effects on HL-60 leukemia cells” (2014).
Where a name gives a salt, the structure may show the parent alone.

Legend:
Assay type in all cases: functional
[1] = Cytotoxicity against human leukemia cells after 48 hrs; conditions: for GI50 / TGI: Leukemia cell
In short: (§1)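 NCI 60-line panel. Compounds were dissolved in DMSO and tested at five 10-fold dilutions, the highest 10^-4 M (10^-3 M where footnoted), over 48 h of incubation. The readouts were GI50, TGI and LC50 in μM, with the panel mean also given. Only compounds passing a 10^-5 M single-dose prescreen were tested; some were repeated and averaged over two experiments.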

[2] = Cytotoxicity against human NSCLC cells after 48 hrs; in short: as §1
[3] = Cytotoxicity against human colon cancer cells after 48 hrs; conditions: Cancer cell lines; for CC50: read-out: LC50 (the source's name); in short: as §1
[4] = Cytotoxicity against human melanoma cells after 48 hrs; conditions: Melanoma cell; in short: as §1
[5] = Cytotoxicity against human ovarian cancer cells after 48 hrs; conditions: Cancer cell lines; in short: as §1
[6] = Cytotoxicity against human renal cancer cells after 48 hrs; conditions: Cancer cell lines; in short: as §1
[7] = Cytotoxicity against human prostate cancer cells after 48 hrs; conditions: Cancer cell lines; for CC50: read-out: LC50 (the source's name); in short: as §1
[8] = Cytotoxicity against human breast cancer cells after 48 hrs; conditions: Cancer cell lines; for CC50: read-out: LC50 (the source's name); in short: as §1
[9] = Cytotoxicity against human CNS cancer cells after 48 hrs; conditions: Cancer cell lines; for CC50: read-out: LC50 (the source's name); in short: as §1

| Structure (SMILES) | GI50 [1] [µM] | TGI [1] [µM] | GI50 [2] [µM] | TGI [2] [µM] | GI50 [3] [µM] | TGI [3] [µM] | CC50 [3] [µM] | GI50 [4] [µM] | LC50 [4] [µM] | TGI [4] [µM] | GI50 [5] [µM] | TGI [5] [µM] | GI50 [6] [µM] | TGI [6] [µM] | GI50 [7] [µM] | TGI [7] [µM] | GI50 [8] [µM] | TGI [8] [µM] | GI50 [9] [µM] | TGI [9] [µM] | other results |
| --- | --- | --- | --- | --- | --- | --- | --- | --- | --- | --- | --- | --- | --- | --- | --- | --- | --- | --- | --- | --- | --- |
| COc1cc2c(/C=C3/C(=O)Nc4cccc(Cl)c43)c(Cl)n(Cc3cc(OC)c(OC)c(OC)c3)c2cc1C | 2.45 | 14.1 | 3.24 | 12 | 2.88 | 10 | 51.3 | 2.88 | 51.3 | 8.91 | 3.98 | 22.9 | 3.24 | 11.8 | 1.91 | 5.13 | 2.95 | 15.1 | 3.02 | 12.6 | LC50 (concentration giving 50% net cell kill) [1]: 51.3 µM; LC50 [2]: 47.9 µM; LC50 [5]: 66.1 µM; LC50 [6]: 45.7 µM; CC50 [7]: 17.4 µM; CC50 [8]: 61.7 µM; CC50 [9]: 40.7 µM |
| O=C1/C(=C/c2c(Cl)[nH]c3ccccc23)c2ccccc2N1Cc1ccccc1 | 2.95 | 21.4 | 6.61 | 85.1 | 4.17 | 79.4 | – | 5.13 | – | 61.7 | 9.12 | 79.4 | 5.25 | 77.6 | 6.17 | – | 4.17 | 56.2 | 4.9 | 69.2 | – |
| O=C1Nc2ccccc2/C1=C\c1c(Cl)n(Cc2ccccc2)c2ccccc12 | 3.63 | 21.4 | 14.8 | 57.5 | 19.9 | 60.3 | 95.5 | 8.91 | 87.1 | 32.4 | 20.9 | 66.1 | 20.4 | 70.8 | 20.4 | 55 | 12.9 | 64.6 | 16.6 | 47.9 | LC50 (concentration giving 50% net cell kill) [1]: 75.9 µM; LC50 [5]: 95.5 µM; CC50 [9]: 93.3 µM |
| O=C1Nc2ccc(Cl)cc2/C1=C\c1c(Cl)n(CCCc2ccccc2)c2ccccc12 | 2.88 | 81.3 | 2.24 | 8.91 | 1.95 | 5.62 | 19.1 | 2.04 | 35.5 | 5.75 | 2.45 | 23.4 | 1.86 | 9.77 | 2 | 6.46 | 2.19 | 9.12 | 2.82 | 10.2 | LC50 [2]: 28.8 µM; LC50 [5]: 60.3 µM; LC50 [6]: 17.8 µM; CC50 [7]: 34.7 µM; CC50 [8]: 42.7 µM; CC50 [9]: 50.1 µM |
| CC[C@]1(O)C[C@H]2CN(CCc3c([nH]c4ccccc34)[C@@](C(=O)OC)(c3cc4c(cc3OC)N(C=O)[C@H]3[C@@](O)(C(=O)OC)[C@H](OC(C)=O)[C@]5(CC)C=CCN6CC[C@]43[C@@H]65)C2)C1 [VINCRISTINE SULFATE] | 0.1 | – | 0.25 | – | 0.1 | – | – | 0.16 | – | – | 0.32 | – | 0.32 | – | 0.13 | – | 0.32 | – | 0.13 | – | – |
| O=C1Nc2ccccc2/C1=C\c1c(Cl)n(CCCc2ccccc2)c2ccccc12 | 8.91 | 50.1 | 14.1 | 72.4 | 12 | 60.3 | – | 13.8 | – | 67.6 | 12 | 72.4 | 13.8 | 67.6 | 19.1 | – | 10 | 72.4 | 16.6 | 75.9 | – |
| O=C1Nc2ccc(O)cc2/C1=C\c1c(Cl)n(CCc2ccccc2)c2ccccc12 | 3.39 | 77.6 | 7.08 | 50.1 | 9.77 | 33.9 | 72.4 | 7.08 | 74.1 | 28.2 | 9.12 | 64.6 | 9.33 | 55 | 6.76 | 47.9 | 3.98 | 25.1 | 10.5 | 52.5 | LC50 [5]: 95.5 µM; LC50 [6]: 95.5 µM; CC50 [9]: 95.5 µM |
| COc1ccc2c(c1)/C(=C\c1c(OC)n(-c3ccccc3)c3ccccc13)C(=O)N2 | 0.76 | 4.47 | 2.51 | 17.4 | 1.74 | 11 | 42.7 | 2.4 | 50.1 | 17 | 2 | 17.4 | 2.29 | 17.4 | 2.63 | 13.2 | 0.63 | 7.24 | 0.98 | 9.55 | LC50 (concentration giving 50% net cell kill) [1]: 58.9 µM; LC50 [2]: 63.1 µM; LC50 [5]: 66.1 µM; LC50 [6]: 63.1 µM; CC50 [7]: 52.5 µM; CC50 [8]: 47.9 µM; CC50 [9]: 38.9 µM |
| COc1c(/C=C2/C(=O)Nc3ccc(Cl)cc32)c2ccccc2n1-c1ccccc1 | 2.34 | 8.91 | 9.55 | 24.6 | 6.31 | 25.7 | 60.3 | 5.62 | 51.3 | 18.2 | 8.51 | 24 | 8.51 | 21.9 | 9.33 | 24 | 4.27 | 13.8 | 5.25 | 19.1 | LC50 (concentration giving 50% net cell kill) [1]: 58.9 µM; LC50 [2]: 57.5 µM; LC50 [5]: 66.1 µM; LC50 [6]: 51.3 µM; CC50 [7]: 60.3 µM; CC50 [8]: 52.5 µM; CC50 [9]: 52.5 µM |
| COc1ccc(OC)c2c1NC(=O)/C2=C/c1c(Cl)[nH]c2ccccc12 | 1.51 | 56.2 | 3.55 | 22.4 | 2.24 | 8.91 | 33.9 | 3.39 | 46.8 | 16.2 | 2.51 | 15.1 | 3.39 | 16.2 | 3.47 | 19.9 | 1.62 | 12.6 | 2.75 | 13.5 | LC50 [2]: 74.1 µM; LC50 [5]: 41.7 µM; LC50 [6]: 53.7 µM; CC50 [7]: 51.3 µM; CC50 [8]: 64.6 µM; CC50 [9]: 44.7 µM |
| COc1cc2c(cc1C)NC(=O)/C2=C/c1c(Cl)n(Cc2cc(OC)c(OC)c(OC)c2)c2cc(C)c(OC)cc12 | 3.24 | 42.7 | 11 | 66.1 | 16.6 | – | – | 25.1 | – | – | 30.9 | – | 38.9 | – | 5.5 | 87.1 | 10 | – | 49 | – | – |
| COc1ccc2c(c1)/C(=C\c1c(Cl)n(C/C=C/c3ccccc3)c3ccccc13)C(=O)N2 | 2 | – | 2.24 | 37.1 | 1.32 | 21.9 | – | 2.4 | – | 38.9 | 2.09 | 41.7 | 1.91 | 30.2 | 2.09 | 16.2 | 1.86 | 36.3 | 2.04 | – | – |
| COc1ccc2c(c1)/C(=C\c1c(Cl)n(Cc3cc(OC)c(OC)c(OC)c3)c3cc(C)c(OC)cc13)C(=O)N2 | 6.17 | 77.6 | 20.4 | 97.7 | 11 | 85.1 | – | 14.8 | – | 75.9 | 33.1 | – | 29.5 | – | 14.5 | 95.5 | 10.2 | 57.5 | 16.2 | 75.9 | – |
| COc1cc2c(c(OC)c1OC)/C(=C\c1c(Cl)[nH]c3ccccc13)C(=O)N2 | 0.55 | 7.08 | 1.86 | 9.12 | 1.29 | 4.27 | 18.2 | 1.86 | 30.9 | 6.61 | 1.51 | 9.77 | 1.35 | 5.37 | 1.17 | 5.5 | 1.62 | 8.13 | 1.58 | 6.31 | LC50 (concentration giving 50% net cell kill) [1]: 42.7 µM; LC50 [2]: 67.6 µM; LC50 [5]: 77.6 µM; LC50 [6]: 36.3 µM; CC50 [8]: 66.1 µM; CC50 [9]: 35.5 µM |
| COc1c(/C=C2/C(=O)Nc3ccccc32)c2ccccc2n1-c1ccccc1 | 0.52 | 2.63 | 2.14 | 8.32 | 1.05 | 3.24 | 7.94 | 1.48 | 10.5 | 3.98 | 1.38 | 4.07 | 1.12 | 4.07 | 1.12 | 3.47 | 1.23 | 4.47 | 2.19 | 8.51 | LC50 (concentration giving 50% net cell kill) [1]: 50.1 µM; LC50 [2]: 27.5 µM; LC50 [5]: 15.8 µM; LC50 [6]: 13.2 µM; CC50 [7]: 19.1 µM; CC50 [8]: 27.5 µM; CC50 [9]: 30.9 µM |
